ChEMBL document CHEMBL1147839, “New highly hydrosoluble and not self-aggregated perylene derivatives with three and four polar side-chains as G-quadruplex telomere targeting agents and telomerase inhibitors” (Bioorg Med Chem Lett, 2007)

Experiments:
Homo sapiens [1] = organism: Homo sapiens; assay: Inhibition of human telomerase at 2 uM after 2 hrs by TRAP assay
Procedure, shortened: (§1)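 Modified TRAP with TSG4 substrate primer (0.4 μM) and 50 μM dNTPs in TRAP buffer (pH 8.3, 1.5 mM MgCl2, 68 mM KCl, 0.05% Tween 20, 1 mM EGTA). The mix was heated 90 C 10 min, then iced. Drug was preincubated 2 h at 30 C. SKN-Be neuroblastoma cell extract was added for 30 min at 30 C, then phenol/chloroform extraction. PCR (30 cycles) used 32P-TSG4, CXext primer and Taq. Runs done at least three independent times.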

Homo sapiens [2] = organism: Homo sapiens; assay: Inhibition of human telomerase at 5 uM after 2 hrs by TRAP assay; procedure, shortened: as §1
Homo sapiens [3] = organism: Homo sapiens; assay: Inhibition of human telomerase at 10 uM after 2 hrs by TRAP assay; procedure, shortened: as §1
Homo sapiens [4] = organism: Homo sapiens; assay: Inhibition of human telomerase at 20 uM after 2 hrs by TRAP assay; procedure, shortened: as §1

inhibition (Homo sapiens [1]) | inhibition (Homo sapiens [2]) | inhibition (Homo sapiens [3]) | inhibition (Homo sapiens [4]) | Compound
12% | 47% | 56% | 59% | CN(C)CCCNc1cc2c3c(cc(NCCCN(C)C)c4c5ccc6c7c(ccc(c1c34)c75)C(=O)N(CCCN(C)C)C6=O)C(=O)N(CCCN(C)C)C2=O
24% | 39% | 57% | 59% | CN(C)CCCNc1cc2c3c(ccc4c5ccc6c7c(ccc(c1c34)c75)C(=O)N(CCCN(C)C)C6=O)C(=O)N(CCCN(C)C)C2=O
18% | 49% | 55% | 59% | CN(C)CCCNc1cc2c3c(ccc4c5c(Br)cc6c7c(ccc(c1c34)c75)C(=O)N(CCCN(C)C)C6=O)C(=O)N(CCCN(C)C)C2=O
8% | 41% | 54% | 54% | CN(C)CCCNc1cc2c3c(ccc4c5c(NCCCN(C)C)cc6c7c(ccc(c1c34)c75)C(=O)N(CCCN(C)C)C6=O)C(=O)N(CCCN(C)C)C2=O
